Where a chain is given by its changes, count along the chain named. Read-outs that look alike come from different tables or passages of the source.
Experiments:
[1] = target: α-galactosidase (green coffee beans) (Coffea arabica, UniProt Q42656); experiment: biochemical; conditions: for α-Gal % Ra (% remaining activity at 100 µM): 100 µM compound, substrate at Km; for remaining activity at 100 µM: read-out: α-Gal % Ra (% remaining activity at 100 µM)
[2] = target: T1, α-mannosidase (jack bean) (Canavalia ensiformis, UniProt C0HJB3); experiment: Glycosidase inhibition assay, α-mannosidase; assay type: biochemical; conditions: for α-Man % Ra (% remaining activity at 100 µM): 100 µM compound, substrate at Km; for remaining activity at 100 µM: read-out: α-Man % Ra (% remaining activity at 100 µM)
T1 sequence (C0HJB3 1-562 limits assumed): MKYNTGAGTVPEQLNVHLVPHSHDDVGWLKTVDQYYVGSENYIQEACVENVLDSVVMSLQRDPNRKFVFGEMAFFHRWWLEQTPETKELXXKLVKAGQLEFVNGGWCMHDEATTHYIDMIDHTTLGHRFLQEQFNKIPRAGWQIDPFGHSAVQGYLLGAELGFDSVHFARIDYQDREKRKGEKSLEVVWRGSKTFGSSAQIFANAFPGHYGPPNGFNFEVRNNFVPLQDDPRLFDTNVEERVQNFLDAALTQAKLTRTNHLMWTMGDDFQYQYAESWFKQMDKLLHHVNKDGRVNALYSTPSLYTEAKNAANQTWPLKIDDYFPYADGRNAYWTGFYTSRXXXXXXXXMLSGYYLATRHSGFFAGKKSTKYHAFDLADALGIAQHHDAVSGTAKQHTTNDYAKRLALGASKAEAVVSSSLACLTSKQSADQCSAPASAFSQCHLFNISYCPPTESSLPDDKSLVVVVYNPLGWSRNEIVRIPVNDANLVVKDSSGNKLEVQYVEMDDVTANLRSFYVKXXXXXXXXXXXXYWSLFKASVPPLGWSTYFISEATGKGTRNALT
T1 sequence (C0HJB3 563-981 partner limits assumed): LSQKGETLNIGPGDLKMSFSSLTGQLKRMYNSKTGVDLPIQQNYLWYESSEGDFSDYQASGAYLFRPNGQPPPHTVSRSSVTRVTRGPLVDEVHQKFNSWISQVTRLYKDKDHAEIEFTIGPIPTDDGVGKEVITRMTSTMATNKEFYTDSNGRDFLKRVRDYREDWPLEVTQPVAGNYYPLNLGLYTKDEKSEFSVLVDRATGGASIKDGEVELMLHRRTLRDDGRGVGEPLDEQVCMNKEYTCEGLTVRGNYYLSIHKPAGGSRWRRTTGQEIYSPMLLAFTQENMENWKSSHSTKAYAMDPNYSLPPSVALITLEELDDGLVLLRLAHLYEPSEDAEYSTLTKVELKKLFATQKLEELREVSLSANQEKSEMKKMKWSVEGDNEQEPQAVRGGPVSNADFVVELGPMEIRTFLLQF
How it was run: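 Enzyme starts the reaction with test compound at 100 µM. After 4–5 min at room temperature, 0.2 M sodium borate (pH 9.8) quenches it. Absorbance is read at 405 nm and reported as % remaining activity.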

[3] = target: β-galactosidase (Escherichia coli) (Escherichia coli, UniProt P00722); experiment: biochemical; conditions: for β-Gal % Ra (% remaining activity at 100 µM): 100 µM compound; for remaining activity at 100 µM: read-out: β-Gal % Ra (% remaining activity at 100 µM)
β-glucosidase (almond) = experiment: Glycosidase inhibition assay, β-glucosidase; assay type: biochemical; conditions: substrate at Km; for β-Glc % Ra (% remaining activity at 100 µM): 100 µM compound; for IC50: read-out: β-Glc IC50
How it was run: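 Enzyme is added last; incubation is 4–5 min at room temperature, then 0.2 M sodium borate (pH 9.8) quenches. Absorbance at 405 nm gives % remaining activity at 100 µM compound. IC50 comes from non-linear fitting of relative activity versus concentration to a Hill-slope equation.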

[4] = system: β-mannosidase (Roman snail); experiment: Glycosidase inhibition assay, β-mannosidase; assay type: biochemical; conditions: 100 µM compound; substrate at Km
How it was run: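 Test compound is at 100 µM. Enzyme addition starts the reaction, which runs 4–5 min at room temperature before quenching with 0.2 M sodium borate (pH 9.8). Absorbance is read at 405 nm and given as % remaining activity.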

[5] = target: T2, ceramide-specific glucosyltransferase (Rattus norvegicus, UniProt Q9R0E0); experiment: Ceramide-specific glucosyltransferase assay, rat testicular microsomes; assay type: biochemical, Long Evans (LE) rat; conditions: rat testicular microsomes, n.i. = no inhibition at 1000 µM concentration; for IC50: read-out: ceramide-specific glucosyltransferase IC50 (LE rat)
T2 sequence (Q9R0E0 1-394): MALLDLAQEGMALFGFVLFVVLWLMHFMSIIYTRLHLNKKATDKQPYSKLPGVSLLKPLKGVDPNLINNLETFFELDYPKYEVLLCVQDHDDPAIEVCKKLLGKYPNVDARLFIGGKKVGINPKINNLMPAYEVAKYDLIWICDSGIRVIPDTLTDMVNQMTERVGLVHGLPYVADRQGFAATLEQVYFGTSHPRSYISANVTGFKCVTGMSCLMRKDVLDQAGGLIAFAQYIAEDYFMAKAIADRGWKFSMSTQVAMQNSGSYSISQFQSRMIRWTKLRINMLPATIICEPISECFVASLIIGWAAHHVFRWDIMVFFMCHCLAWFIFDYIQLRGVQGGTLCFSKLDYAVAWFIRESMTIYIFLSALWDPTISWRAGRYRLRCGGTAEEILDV

[6] = target: T3, ceramide-specific glucosyltransferase (Mus musculus, UniProt O88693); experiment: Ceramide-specific glucosyltransferase assay, mouse testicular microsomes; assay type: biochemical, C57BL/6 mouse; conditions: mouse testicular microsomes, n.i. = no inhibition at 1000 µM concentration; for IC50: read-out: ceramide-specific glucosyltransferase IC50 (C57BL/6, mouse)
T3 sequence (O88693 1-394): T2 sequence (Q9R0E0 1-394) with E96D, R164K, K249R, A377T

[7] = system: α-glucosidase (Saccharomyces cerevisiae); experiment: Glycosidase inhibition assay, α-glucosidase; assay type: biochemical; conditions: substrate at Km; for α-Glc % Ra (% remaining activity at 100 µM): 100 µM compound
[8] = target: T4, testicular β-glucosidase 2 (Rattus norvegicus, UniProt Q5M868); experiment: Testicular glucosidase assay; assay type: biochemical, Long Evans (LE) rat; conditions: rat testicular microsomes; n.i. = no inhibition at 1000 µM concentration
T4 sequence (Q5M868 1-912): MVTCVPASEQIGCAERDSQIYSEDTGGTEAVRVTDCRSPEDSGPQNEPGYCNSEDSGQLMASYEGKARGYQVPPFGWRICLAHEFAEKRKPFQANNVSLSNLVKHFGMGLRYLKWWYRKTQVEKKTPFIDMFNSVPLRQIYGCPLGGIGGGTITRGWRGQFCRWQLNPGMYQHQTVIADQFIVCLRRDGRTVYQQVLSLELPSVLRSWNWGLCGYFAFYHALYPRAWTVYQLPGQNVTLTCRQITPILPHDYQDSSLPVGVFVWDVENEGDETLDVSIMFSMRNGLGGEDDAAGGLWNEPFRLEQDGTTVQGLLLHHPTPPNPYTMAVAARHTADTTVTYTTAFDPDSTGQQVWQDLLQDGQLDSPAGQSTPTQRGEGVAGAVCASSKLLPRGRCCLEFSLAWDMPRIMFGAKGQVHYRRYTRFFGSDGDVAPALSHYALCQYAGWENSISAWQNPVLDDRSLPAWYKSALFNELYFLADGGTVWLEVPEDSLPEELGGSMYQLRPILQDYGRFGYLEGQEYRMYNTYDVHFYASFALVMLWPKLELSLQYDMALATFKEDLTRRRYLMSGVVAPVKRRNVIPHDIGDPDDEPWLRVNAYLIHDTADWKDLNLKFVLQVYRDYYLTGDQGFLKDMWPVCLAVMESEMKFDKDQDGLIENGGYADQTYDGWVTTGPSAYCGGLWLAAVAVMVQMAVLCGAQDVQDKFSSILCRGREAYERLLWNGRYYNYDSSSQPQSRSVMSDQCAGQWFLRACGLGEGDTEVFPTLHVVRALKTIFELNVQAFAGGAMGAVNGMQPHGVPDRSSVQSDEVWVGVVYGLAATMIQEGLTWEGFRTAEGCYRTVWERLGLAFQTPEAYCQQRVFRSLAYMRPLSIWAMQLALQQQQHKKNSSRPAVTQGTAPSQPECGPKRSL

Chain of β-galactosidase (Escherichia coli) (P00722 2-1024): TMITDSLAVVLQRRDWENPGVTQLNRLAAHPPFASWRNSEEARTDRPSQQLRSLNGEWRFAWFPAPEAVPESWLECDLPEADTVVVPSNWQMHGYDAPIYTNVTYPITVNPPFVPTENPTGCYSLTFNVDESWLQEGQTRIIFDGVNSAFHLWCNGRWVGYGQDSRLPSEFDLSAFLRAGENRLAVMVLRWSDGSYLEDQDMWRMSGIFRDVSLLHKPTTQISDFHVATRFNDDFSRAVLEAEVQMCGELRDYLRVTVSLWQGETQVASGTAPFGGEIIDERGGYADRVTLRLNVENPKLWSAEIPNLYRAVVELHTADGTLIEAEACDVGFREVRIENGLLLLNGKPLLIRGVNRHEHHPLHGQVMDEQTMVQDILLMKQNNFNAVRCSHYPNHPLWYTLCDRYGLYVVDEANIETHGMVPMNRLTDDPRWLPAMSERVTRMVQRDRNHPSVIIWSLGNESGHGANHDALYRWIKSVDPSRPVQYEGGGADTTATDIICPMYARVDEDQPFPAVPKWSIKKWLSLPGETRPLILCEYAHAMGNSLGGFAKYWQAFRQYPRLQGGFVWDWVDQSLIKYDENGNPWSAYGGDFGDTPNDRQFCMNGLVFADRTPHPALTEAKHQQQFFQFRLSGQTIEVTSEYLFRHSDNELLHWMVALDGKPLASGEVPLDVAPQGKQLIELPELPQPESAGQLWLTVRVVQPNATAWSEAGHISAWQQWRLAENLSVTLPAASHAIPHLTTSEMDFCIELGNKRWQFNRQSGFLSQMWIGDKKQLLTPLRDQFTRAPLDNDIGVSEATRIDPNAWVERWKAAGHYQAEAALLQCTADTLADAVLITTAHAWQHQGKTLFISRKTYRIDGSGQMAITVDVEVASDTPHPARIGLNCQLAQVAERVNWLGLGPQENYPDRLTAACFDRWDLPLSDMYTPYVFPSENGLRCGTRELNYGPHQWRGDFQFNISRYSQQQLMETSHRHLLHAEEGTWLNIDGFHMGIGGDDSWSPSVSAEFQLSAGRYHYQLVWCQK
Chain of α-galactosidase (green coffee beans) (Q42656 16-378): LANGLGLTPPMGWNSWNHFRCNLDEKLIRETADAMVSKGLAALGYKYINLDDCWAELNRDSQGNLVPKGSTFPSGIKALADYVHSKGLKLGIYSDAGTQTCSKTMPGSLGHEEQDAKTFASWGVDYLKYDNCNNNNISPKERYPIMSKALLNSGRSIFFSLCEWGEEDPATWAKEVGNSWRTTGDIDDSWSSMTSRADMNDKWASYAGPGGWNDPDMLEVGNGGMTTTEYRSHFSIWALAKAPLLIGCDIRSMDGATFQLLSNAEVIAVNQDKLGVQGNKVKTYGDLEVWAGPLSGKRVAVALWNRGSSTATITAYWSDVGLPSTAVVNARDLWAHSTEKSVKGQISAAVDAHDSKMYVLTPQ

Row | Compound | α-Gal % Ra (% remaining activity at 100 µM) [1] | α-Man % Ra (% remaining activity at 100 µM) [2] | β-Gal % Ra (% remaining activity at 100 µM) ([3]; substrate at Km) | β-Glc % Ra (% remaining activity at 100 µM) (β-glucosidase (almond)) | β-Man % Ra (% remaining activity at 100 µM) [4] | IC50 [5] | α-Glc % Ra (% remaining activity at 100 µM) [7] | remaining activity at 100 µM [3] | IC50 (β-glucosidase (almond)) | ceramide-specific glucosyltransferase IC50 (C57BL/6, mouse) [6] | further results
1 | CCCCN1[C@H](CO)[C@@H](O)[C@@H]1CO [Compound 24, ((2R,3s,4S)-1-Butyl-3-hydroxyazetidine-2,4-diyl)dimethanol] | 106% | 99% | 109% | 101% | 113% | > 300 µM | 65% | – | – | – | IC50 [6]: > 300 µM
2 | CCCCN1CCC[C@@H](O)[C@H](O)[C@@H](O)C1 [Compound 1, (3S,4S,5R)-1-Butylazocane-3,4,5-triol] | – | – | – | 37% | 100% | – | 93% | 98% | 87 µM | n.i. | remaining activity at 100 µM [1]: 100%; remaining activity at 100 µM [2]: 100%; β-glucosidase 2 IC50 (LE rat) [8]: did not show inhibitory activity and n.i.; ceramide-specific glucosyltransferase IC50 (LE rat) [5]: n.i.
3 | O[C@H]1[C@H](O)[C@@H](O)CN2CC[C@H](O)[C@H]12 [Castano., castanospermine, reference compound] | – | – | – | 13.5% | – | – | – | – | – | – | –
4 | CCCCN1C/C=C\[C@@H](O)[C@H](O)[C@@H](O)C1 [Compound 3, (3S,4S,5R,Z)-1-Butyl-1,2,3,4,5,8-hexahydroazocine-3,4,5-triol] | – | – | – | 52% | 99% | – | 81% | 94% | 105 µM | n.i. | remaining activity at 100 µM [1]: 100%; remaining activity at 100 µM [2]: 100%; ceramide-specific glucosyltransferase IC50 (LE rat) [5]: n.i.
5 | OC[C@H]1NC[C@@H](O)[C@@H](O)[C@@H]1O [DMJ, 1-deoxymannojirimycin, reference compound] | – | 75% | – | – | 77% | – | – | – | – | – | –
6 | CCCCCCCCCN1C[C@@H](O)[C@@H](O)[C@@H](O)[C@H](O)[C@@H](O)C1 [Compound 6, (3S,4R,5S,6R,7R)-1-Nonylazocane-3,4,5,6,7-pentaol] | 100% | 100% | 92% | 85% | 99% | 127 µM | 84% | – | – | n.i. | –
7 | OC[C@H]1NC[C@H](O)[C@@H](O)[C@@H]1O [DNJ, 1-deoxynojirimycin, reference compound] | – | – | – | – | – | – | 34% | – | – | – | –
8 | CCCCCCCCCN1[C@H](CO)[C@@H](O)[C@@H]1CO [Compound 25, ((2R,3s,4S)-3-Hydroxy-1-nonylazetidine-2,4-diyl)dimethanol] | 66% | 92% | 107% | 26% | 76% | 91 µM | – | – | 20 µM | – | IC50 [6]: 44 µM; IC50 ([7]; read-out: α-Glc IC50): 0.6 µM
9 | CCCCN1C[C@H](O)[C@@H](O)[C@@H](O)[C@H]1CO [NB-DGJ, N-butyldeoxygalactonojirimycin, reference compound] | – | – | – | – | – | – | – | 9.6% | – | – | IC50 [3]: 6 µM
10 | OC[C@H]1NC[C@H](O)[C@@H](O)[C@H]1O [DGJ, 1-deoxygalactonojirimycin, reference compound] | 0.05% | – | 23% | – | – | – | – | – | – | – | IC50 ([3]; read-out: β-Gal IC50, substrate at Km): 40 µM

— article PMC3431965 (The Journal of organic chemistry, 2012)
